This is a sample that favours compounds with a hit; in the whole collection about 1.2% have one here.
HKDC1 inh: HKDC1 (human) hexokinase inhibition. Q2TB90. recombinant HKDC1, G6PDH/diaphorase resazurin coupled fluorescence. inhibition, % at 20 µM. 0.16% of 340,000 active. AID 493160;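 active means inhibition above about 35% when tested at 20 µM, limit read from the data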;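 further: plate controls were DMSO wells with enzyme for no effect and DMSO wells lacking enzyme for full effect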
Target sequence (Q2TB90 whole entry, looked up): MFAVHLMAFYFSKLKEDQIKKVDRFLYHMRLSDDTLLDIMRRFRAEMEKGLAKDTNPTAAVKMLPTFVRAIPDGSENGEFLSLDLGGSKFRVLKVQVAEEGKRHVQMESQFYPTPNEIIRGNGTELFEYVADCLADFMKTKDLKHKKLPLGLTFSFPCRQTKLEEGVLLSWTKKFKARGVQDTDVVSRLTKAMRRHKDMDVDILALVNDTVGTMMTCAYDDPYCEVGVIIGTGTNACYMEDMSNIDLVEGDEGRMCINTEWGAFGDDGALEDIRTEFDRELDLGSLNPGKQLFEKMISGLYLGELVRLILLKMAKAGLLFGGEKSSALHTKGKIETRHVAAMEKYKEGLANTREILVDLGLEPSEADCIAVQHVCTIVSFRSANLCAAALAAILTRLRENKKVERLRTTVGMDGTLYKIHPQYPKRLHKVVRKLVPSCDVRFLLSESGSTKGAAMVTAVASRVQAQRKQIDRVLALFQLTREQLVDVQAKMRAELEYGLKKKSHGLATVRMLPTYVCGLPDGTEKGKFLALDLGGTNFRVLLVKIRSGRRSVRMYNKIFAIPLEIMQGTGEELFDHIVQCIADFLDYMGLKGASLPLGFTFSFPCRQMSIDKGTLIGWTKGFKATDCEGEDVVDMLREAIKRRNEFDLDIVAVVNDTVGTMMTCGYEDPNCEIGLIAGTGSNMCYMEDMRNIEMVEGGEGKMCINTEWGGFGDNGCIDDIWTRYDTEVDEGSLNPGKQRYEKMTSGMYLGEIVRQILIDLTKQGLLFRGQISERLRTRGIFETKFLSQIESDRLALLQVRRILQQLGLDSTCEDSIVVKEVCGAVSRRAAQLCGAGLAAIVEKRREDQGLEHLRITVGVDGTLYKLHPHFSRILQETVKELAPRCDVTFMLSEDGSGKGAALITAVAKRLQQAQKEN
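Test system: recombinant HKDC1 (HK5) hexokinase enzyme, produced in-house; Amount: enzyme 5 µg/mL final; Buffer or medium: Tris pH 8.0 buffer with MgCl2, Tween-20, BSA, BME; Reagent: glucose and ATP substrates; Doses: 20 µM test compound, 1% DMSO; Incubation: 90 min reaction incubation at room temperature, dark; Detection: resorufin fluorescence at 613 nm.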
G6PDH CS: L. mesenteroides G6PDH inhibition counter-screen; 0.12% of 200,000 active; Purified L. mesenteroides G6PDH, diaphorase/resazurin coupled fluorescence, 45 min; AID 1020; inhibition, % at 5 µM; in the data active means inhibition above about 50%
PfGluPho inh: PfG6PD (Plasmodium falciparum) enzyme inhibition; PfGluPho enzyme, NADPH resazurin-diaphorase fluorescence; inhibition, % at 20 µM; 0.78% of 350,000 active;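 active means inhibition reaching at least a set limit at 20 µM in the primary screen, cut at about 59% in these data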;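 further: 0% = DMSO wells with substrate and 100% = DMSO wells lacking glucose-6-phosphate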
Diaph act CS: diaphorase activation or chemical reduction counter-screen; Diaphorase/resazurin coupled assay, resorufin fluorescence, 16 min; stronger effect = higher value; 1 = vehicle wells, 0 = NADH-free wells; activation factor at 20 µM; 0.005% of 190,000 active; AID 1229;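 active means diaphorase activity raised at least twofold by the compound at 20 µM; inactive means activation factor below 2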
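System – purified diaphorase enzyme from Clostridium kluyveri · Input – enzyme 0.07 U/mL final · Also added – final NADH 0.114 mM, resazurin 0.1 mM · Measured by – fluorescence of resorufin, 544 nm excitation, 590 nm emission · Timing – 16 min enzyme reaction, ambient temperature · Measure – resorufin increase flagging diaphorase activators or reducers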
Diaph inh CS: inhibits diaphorase or chemically oxidizes, flagging diaphorase assay artifacts; 0.69% of 190,000 active; inhibition, % at 20 µM; diaphorase resazurin-to-resorufin fluorescence, NADH, 16 min; bacterial (C. kluyveri) enzyme, not human;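 active means primary screen inhibition at 20 µM above a set limit, cut at about 50% in these data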;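 further: plate controls were DMSO with full reaction for no effect and wells lacking NADH for full effect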
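Assay system: diaphorase enzyme from Clostridium kluyveri. Quantity: enzyme working solution with 0.14 U/mL diaphorase. Schedule: reaction incubation of 16 min at room temperature. Technique: resorufin fluorescence, excitation 544 nm, emission 590 nm. Controls: No-NADH positive control and DMSO neutral control.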
Active calls of the source: *; x = no result given.

SMILES	HKDC1 inh	G6PDH CS	PfGluPho inh	Diaph act CS	Diaph inh CS
O=c1ccc2cc3c([nH]c4ccc(Br)cc43)oc-2c1O	x	16	x	0.2	76*
NC(=O)c1ncn([C@@H]2O[C@H](CNCc3c(OCc4ccccc4F)ccc4ccccc34)[C@@H](O)[C@H]2O)n1	-5	x	13	x	x
C#CCOCCOCCOCCNc1nc(N2CCN(C(=O)CCCCCCCCCCNC(=O)[C@H]([C@@H](C)CC)n3cc(CCCCN=C(N)N)nn3)CC2)nc(N2CCN(C(=O)CCCCCCCCCCNC(=O)[C@H](CO)n3cc(CCCCCN)nn3)CC2)n1	6	x	64*	x	x
CC(=O)COc1cc(C)cc2oc(=O)cc(-c3ccccc3)c12	11	6	-20	1	3
CC(C)[C@H](NC(N)=O)C(=O)NCCc1ccc(Cl)cc1	12	-2	-18	0.3	67*
Cc1ccc(NC(=O)CSCC(=O)N(C)CC(=O)Nc2ccccc2C(F)(F)F)cc1	-1	x	1	x	x
S=c1[nH]nc(-c2ccco2)n1/N=C/C=C/c1ccco1	8	2	27	0.4	64*
O=C1CCSc2c1ccc1ccccc21	2	x	11	x	x
O=C(O)c1ccccc1-c1ccc(/C=c2\sc3nc4cc(Br)cnc4n3c2=O)o1	68*	16	59	0.4	56*
O=C(NCCC1CCCCN1S(=O)(=O)c1ccc(Cl)cc1)C(=O)NCCN1CCOCC1 (configuration not stated)	0	x	4	x	x
CCOCc1c(C(=O)Nc2ccc(OC)nc2)oc2ccccc12	-3	x	41	x	x
C=CC(=O)Nc1cccc(N(C)c2ccnc(Nc3ccc(N4CCN(C)CC4)cc3)n2)c1	9	x	66*	x	x
Cc1ccc2[nH]c(=O)c3cc(C(=O)N4CCN(C(=O)c5ccco5)CC4)sc3c2c1	-1	-6	-10	0.4	60*
COc1ccccc1N1CCN(Cc2ccc(O)c3ncccc23)CC1	-7	29	-16	0.4	57*
O=C1c2ccccc2C(=O)N1/N=C/c1ccc(O)c(O)c1	-2	12	-23	0.5	52*
Nn1c(SCC(=O)NC2CCCCCC2)nnc1-c1ccco1	x	x	-11	x	x
O=C1C=CC(=O)N1CCCCCCN1C(=O)C=CC1=O	-9	-7	95*	1	2
COC(=O)C1=C(C)N(Cc2cccnc2)C(=O)/C1=C\c1sccc1C	5	20	-21	1	0
Cc1ccc(-n2c(=S)[nH]c3c(oc4ccccc43)c2=O)cc1C	-6	8	12	0.4	62*
O=C(O)c1ccccc1N=Nc1c(O)[nH]c2ccc([N+](=O)[O-])cc12	37*	x	-9	x	x
C[C@@H]1CN([C@H](C)CO)C(=O)CCCn2nncc2CO[C@H]1CN(C)C(=O)Cc1ccccc1	x	x	-10	x	x
COC(=O)CCCC1=CC2=CC(=O)C(C)(OC(=O)c3cccs3)C(=O)C2=CN1C1CCCCC1 (configuration not stated)	16	x	37	x	x
Cc1cc(C)c2c(n1)SCC(=O)N2CC(=O)Nc1cccc(Cl)c1	-3	x	1	x	x
Cc1ccc(S(=O)(=O)NN=CC=CC=NNS(=O)(=O)c2ccc(C)cc2)cc1	x	x	39	x	x
COc1cc(C(=O)OCC(=O)c2cc(C)n(C)c2C)cc(OC)c1OC	0	6	5	1	2
SMILES	HKDC1 inh	G6PDH CS	PfGluPho inh	Diaph act CS	Diaph inh CS
O=C(O)/C(=C\c1ccc(Cl)c([N+](=O)[O-])c1)c1ccc(S(=O)(=O)N2CCCC2)s1	7	x	-2	x	x
CC(C)c1nc2sc3c(NCc4ccccc4)ncnc3c2c2c1COC(C)(C)C2	-8	-3	-4	0.4	58*
O=C(NC1CCCC1)c1ccc2nc(-c3ccco3)c(-c3ccco3)nc2c1	28	19	53	0.2	80*
CCOc1ccccc1N1CCN(S(=O)(=O)c2cc(C)ccc2OC)CC1	9	19	14	x	x
CCC(=O)N1CCN(c2ccc(NC(=S)NC(=O)COc3ccccc3)cc2)CC1	-7	9	-1	0.4	64*
O=C(Oc1cccc2cccnc12)c1cccc([N+](=O)[O-])c1	6	59*	8	0.7	34
COc1ccc2nc(-c3ccccc3)[nH]c2c1	3	24	46	1.2	-18
CC(C)N1CCN(Cc2ccsc2)CC1CCO (configuration not stated)	1	7	-8	1	1
Cc1c(Br)c(=O)oc2c(Br)c(O)c(O)cc12	3	26	-15	0.2	75*
O=[N+]([O-])c1cc(/C=N\Nc2nccs2)ccc1O	x	4	x	0.1	90*
CCNC(=S)N1CCN(c2ccccn2)CC1	-2	31	-30	0.9	8
CC(C)COc1cccc(C(=O)NC(=S)NCc2cccnc2)c1	-4	-11	4	0.5	51*
COc1ccc(OC)c(NCCN2C(=O)c3ccccc3C2=O)c1	x	x	43	x	x
CCOc1ccc2nc(NC(=O)CSc3nc(-c4ccccc4)c(C#N)c(=O)[nH]3)sc2c1	-3	5	-61	0.4	59*
CCn1c(=O)c(CCC(=O)NCC2CCCO2)c(C)c2c(C)nn(-c3ccccc3)c21 (configuration not stated)	-3	x	-12	x	x
O=C1C(=C(O)c2ccccc2)C(=O)c2ccccc21	-6	6	-18	1	4
COc1cccc(N(CC(=O)NCCSCc2ccc(Cl)cc2)S(C)(=O)=O)c1	-2	x	1	x	x
Cc1ccc(Nc2c([N+](=O)[O-])ccc3nonc23)c(C)c1	-3	x	7	x	x
CCOC(=O)C1CCN(C(=O)CN(C)S(=O)(=O)c2ccc3c(c2)c(=O)n(C)c(=O)n3C)CC1	-1	x	-13	x	x
Oc1ccc(/C=N/n2cc(-c3ccccc3)[nH]c2=S)cc1	-1	-12	37	0.5	53*
Cc1cccc(C)c1NC(=O)COC(=O)c1c2c(nc3ccccc13)/C(=C\c1ccc3c(c1)OCO3)CCC2	2	4	-8	0.3	70*
N#CN=CN1CC=C(c2ccc(Cl)cc2)CC1	x	x	3	x	x
CC1=CC(C)(C)Nc2ccc(OS(=O)(=O)c3ccc(C)cc3)cc21	-1	24	57	0.5	50*
Oc1ccc2[nH]ccc2c1	2	56*	2	0.7	25
CC1OC(c2ccccc2)OC2COC(c3ccccc3)OC12 (configuration not stated)	9	x	-17	x	x
c1cnc2c(c1)ccc1cccnc12	-9	53*	-18	1.1	-6
